Reference: paper PMC4304478 (Journal of the American Chemical Society, 2014)
*1 amine or outer side, *2 acyl side, *3 side chain or, on linkers, in order; H or OH if unused. Bridges are numbered along the chain shown (N, C = ends). Roman numbers before positions name the chains, in order. Where no end group is shown, it is not given here. [ ]: non-standard residue; d: D form. X1 = O=C(NCCCOCCCCOCCCNC(=O)c1ccc(/C=N/OCC(=O)[*:2])cc1)c1ccc(/C=N/OCC(=O)[*:1])cc1; Dap = NC[C@H](N)C(=O)O

Assays:
[1] = target: integrin receptors (αvβ5) expressed on MDA-MB-231 cells (Homo sapiens, UniProt P06756+P18084); assay: Competition binding assay with Alexa488-2.5F on MDA-MB-231 cells; conditions: from competition IC50 values
[2] = system: MDA-MB-231 cells; assay: Cell proliferation assay; format: cell-based, human; conditions: varying concentrations, 12–72 h, Cell Counting Kit-8; relative to cilengitide
How it was run: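 MDA-MB-231 cells exposed to varying concentrations of test knottins or a reference compound for 12–72 h. Proliferation was read out as […] activity in living cells with the CCK-8 kit. Concentration–response was read at 72 h, and the time course used 1 μM protein. Values are expressed relative to an untreated control.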

Chain of integrin receptors (αvβ5) expressed on MDA-MB-231 cells (P06756 891-1048): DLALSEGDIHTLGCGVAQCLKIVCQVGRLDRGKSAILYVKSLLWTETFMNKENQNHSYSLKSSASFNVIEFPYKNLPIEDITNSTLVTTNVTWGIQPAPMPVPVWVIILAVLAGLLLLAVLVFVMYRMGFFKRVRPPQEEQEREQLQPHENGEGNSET
Chain of integrin receptors (αvβ5) expressed on MDA-MB-231 cells (P18084 24-799): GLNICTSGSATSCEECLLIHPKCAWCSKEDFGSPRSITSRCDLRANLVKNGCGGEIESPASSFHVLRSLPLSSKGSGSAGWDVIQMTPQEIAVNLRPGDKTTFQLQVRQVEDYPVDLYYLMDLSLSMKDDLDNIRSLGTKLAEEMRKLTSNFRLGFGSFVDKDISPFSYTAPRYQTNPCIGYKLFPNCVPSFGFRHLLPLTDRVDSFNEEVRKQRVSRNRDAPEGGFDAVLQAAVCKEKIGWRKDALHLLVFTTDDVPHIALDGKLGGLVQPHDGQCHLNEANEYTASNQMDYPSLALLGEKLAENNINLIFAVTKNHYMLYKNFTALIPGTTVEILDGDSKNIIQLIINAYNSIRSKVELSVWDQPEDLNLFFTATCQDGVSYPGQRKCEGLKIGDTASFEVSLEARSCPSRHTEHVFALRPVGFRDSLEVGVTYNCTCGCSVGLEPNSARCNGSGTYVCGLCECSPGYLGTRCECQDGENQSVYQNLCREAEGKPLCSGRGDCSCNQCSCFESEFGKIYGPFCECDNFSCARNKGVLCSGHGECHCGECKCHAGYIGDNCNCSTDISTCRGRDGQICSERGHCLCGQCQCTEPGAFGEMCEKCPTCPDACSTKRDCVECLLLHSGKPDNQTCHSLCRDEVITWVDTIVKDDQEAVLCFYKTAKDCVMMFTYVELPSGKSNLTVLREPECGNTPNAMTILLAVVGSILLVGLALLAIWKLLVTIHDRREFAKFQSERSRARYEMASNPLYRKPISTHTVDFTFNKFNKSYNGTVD
Chain of integrin receptors (αvβ5) expressed on MDA-MB-231 cells (P06756 31-889): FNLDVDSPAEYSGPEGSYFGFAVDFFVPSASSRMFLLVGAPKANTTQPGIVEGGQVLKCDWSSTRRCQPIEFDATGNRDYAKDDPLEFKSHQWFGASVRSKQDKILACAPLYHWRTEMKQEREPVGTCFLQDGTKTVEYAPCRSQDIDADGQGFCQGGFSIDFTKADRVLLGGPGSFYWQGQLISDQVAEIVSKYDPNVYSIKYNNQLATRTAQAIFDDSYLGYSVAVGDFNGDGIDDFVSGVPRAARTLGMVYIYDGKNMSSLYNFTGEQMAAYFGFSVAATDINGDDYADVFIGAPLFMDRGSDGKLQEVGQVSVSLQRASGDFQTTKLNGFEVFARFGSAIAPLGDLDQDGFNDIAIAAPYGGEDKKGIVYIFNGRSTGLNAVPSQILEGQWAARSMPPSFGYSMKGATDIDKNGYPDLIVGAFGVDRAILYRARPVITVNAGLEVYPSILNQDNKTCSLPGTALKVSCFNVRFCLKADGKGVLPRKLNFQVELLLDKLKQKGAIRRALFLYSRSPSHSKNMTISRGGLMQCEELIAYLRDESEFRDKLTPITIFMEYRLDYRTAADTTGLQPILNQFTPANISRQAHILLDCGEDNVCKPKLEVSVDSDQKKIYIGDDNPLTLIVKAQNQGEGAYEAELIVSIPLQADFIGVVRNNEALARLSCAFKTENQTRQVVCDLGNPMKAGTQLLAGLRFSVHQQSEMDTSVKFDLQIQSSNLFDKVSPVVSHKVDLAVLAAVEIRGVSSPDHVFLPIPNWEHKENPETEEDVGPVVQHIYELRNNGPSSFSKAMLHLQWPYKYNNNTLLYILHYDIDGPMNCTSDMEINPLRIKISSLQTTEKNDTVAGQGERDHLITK

I: GCPRPRGDNPPLTC[Dap]QDSDCLAGCVCGPNGFCG-NH2 / II: GCPRPRGDNPPLTC[Dap]QDSDCLAGCVCGPNGFCG-NH2 (disulfide I:2-I:24, I:14-I:26, I:20-I:32, II:2-II:24, II:14-II:26, II:20-II:32; linker I:15-II:15 via X1) [D2.5F_1]
Increase in relative binding affinity compared with cilengitide [1]: 500 fold
Increase in relative binding affinity compared with the knottin monomer [1]: 60 fold
Inhibition of MDA-MB-231 cell proliferation [2]: significantly more potent
